Key:
Assay type in all cases: functional
Rattus norvegicus [1] = assay: The compound was evaluated in vivo for its ability to inhibit formalin induced flinching in rats by intrapaw administration
Outline: (§1)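 Rat formalin-induced flinching with intrapaw dosing. Read-out is % inhibition of flinching at the stated dose. Agents reaching ≥80% antagonism at 300 µg were titrated to an A50 in µg.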

Rattus norvegicus [2] = assay: The compound was evaluated in vivo for antagonism of formalin induced flinching in rats at 300 (microg) by intrapaw administration; outline: as §1
Rattus norvegicus [3] = assay: The compound was evaluated in vivo for antagonism of formalin induced […] in rats at 10 […] by subcutaneous administration
Outline: (§2)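 Rat formalin-induced flinching with subcutaneous dosing, starting at 10 or 30 mg/kg. Read-out is % inhibition of flinching at the dose given, or an A50 in mg/kg from titration.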

Rattus norvegicus [4] = assay: The compound was evaluated in vivo for their ability to inhibit formalin induced flinching in rats by subcutaneous administration; outline: as §2
Rattus norvegicus [5] = assay: The compound was evaluated in vivo for sedation in rats by subcutaneous administration using Rotarod assay; details: sc
Outline: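 Sedation, taken as a centrally mediated side effect, scored by rotarod performance in rats after subcutaneous dosing. Read-out is the ED50 in mg/kg.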

Rattus norvegicus [6] = assay: The compound was evaluated in vivo for antagonism of formalin induced flinching in rats at 1000 (microg) by intrapaw administration; outline: as §1
Rattus norvegicus [7] = assay: The compound was evaluated in vivo for antagonism of formalin induced financing in rats at 30 […] by subcutaneous administration; outline: as §2
Rattus norvegicus [8] = assay: The compound was evaluated in vivo for percent decrease of sedation in rats at 3 mg/kg by subcutaneous administration using Rotarod assay

SMILES | A50 (Rattus norvegicus [1]) [µg] | A50 (Rattus norvegicus [4]) [mg/kg] | ED50 (Rattus norvegicus [5]) [mg/kg] | other results
CN(C(=O)Cc1ccc(Cl)c(Cl)c1N)[C@H](CN1CCCC1)c1ccccc1 | 7 | – | – | –
CN(C(=O)Cc1cccc(N)c1)[C@H](CN1CCCC1)c1ccccc1 | – | – | – | Antagonism (Rattus norvegicus [2]): 58%
CN(C(=O)Cc1cccc(N(S(C)(=O)=O)S(C)(=O)=O)c1)[C@H](CN1CCCC1)c1ccccc1 | – | – | – | Antagonism (Rattus norvegicus [2]): 91%; Antagonism (Rattus norvegicus [3]): 15%
CN(C(=O)Cc1cccc([N+](=O)[O-])c1)[C@H](CN1CCCC1)c1ccccc1 | – | – | – | Antagonism (Rattus norvegicus [2]): 95%
CN(C(=O)Cc1ccc(Cl)c(Cl)c1N(S(C)(=O)=O)S(C)(=O)=O)[C@H](CN1CCCC1)c1ccccc1 | 28 | – | – | –
CN(C(=O)Cc1ccc(C(F)(F)F)cc1)[C@H](CN1CCCC1)c1ccccc1 | 0.82 | 0.009 | 0.12 | –
CN(C(=O)Cc1ccc(N(S(C)(=O)=O)S(C)(=O)=O)cc1)[C@H](CN1CCCC1)c1ccccc1 | – | – | – | Antagonism (Rattus norvegicus [6]): 95%; Antagonism (Rattus norvegicus [7]): 30%
CN(C(=O)Cc1ccc(Cl)c(Cl)c1)[C@H](CN1CCCC1)c1ccccc1 [ICI-199,441] | 0.74 | 0.05 | 0.14 | –
CN(C(=O)Cc1ccccc1[N+](=O)[O-])[C@H](CN1CCCC1)c1ccccc1 | 29 | – | – | –
CN(C(=O)Cc1ccccc1C(F)(F)F)[C@H](CN1CCCC1)c1ccccc1 | – | 0.54 | – | Decrease (Rattus norvegicus [8]): 71%
CN(C(=O)Cc1cccc(C(F)(F)F)c1)[C@H](CN1CCCC1)c1ccccc1 | – | 0.02 | 0.18 | –
CN(C(=O)Cc1ccc(Cl)c(Cl)c1[N+](=O)[O-])[C@H](CN1CCCC1)c1ccccc1 | 5.3 | 0.24 | 0.97 | –
CN(C(=O)Cc1ccc(N)cc1)[C@H](CN1CCCC1)c1ccccc1 | – | – | – | Antagonism (Rattus norvegicus [2]): 52%
CN(C(=O)Cc1ccccc1N(S(C)(=O)=O)S(C)(=O)=O)[C@H](CN1CCCC1)c1ccccc1 | 17 | – | – | Antagonism (Rattus norvegicus [7]): 21%
CN(C(=O)Cc1ccccc1N)[C@H](CN1CCCC1)c1ccccc1 | 65 | 1.5 | 8.9 | –
